Measured values taken from ChEMBL document CHEMBL3997769, “Discovery and preclinical evaluation of 7-benzyl-N-(substituted)-pyrrolo[3,2-d]pyrimidin-4-amines as single agents with microtubule targeting effects along with triple-acting angiokinase inhibition as antitumor agents” (Bioorg Med Chem, 2017).
Activity calls are given as the source filed them. The calls are words filed in the database; no cut-off is given here.

Key:
SK-MEL-28 = assay: Growth inhibition of human SK-MEL-28 cells incubated for 48 hrs by sulforhodamine B assay; format: functional; conditions: SK-MEL-28, 48 h
SK-MEL-2 = assay: Growth inhibition of human SK-MEL-2 cells incubated for 48 hrs by sulforhodamine B assay; format: functional; conditions: SK-MEL-2, 48 h
SF-295 = assay: Growth inhibition of human SF295 cells incubated for 48 hrs by sulforhodamine B assay; format: functional; conditions: SF-295, 48 h
SF-268 = assay: Growth inhibition of human SF268 cells incubated for 48 hrs by sulforhodamine B assay; format: functional; conditions: SF-268, 48 h
Malme-3M = assay: Growth inhibition of human MALME-3M cells incubated for 48 hrs by sulforhodamine B assay; format: functional
NCI-H460 = assay: Growth inhibition of human NCI-H460 cells incubated for 48 hrs by sulforhodamine B assay; format: functional; conditions: NCI-H460, 48 h
SW-620 = assay: Growth inhibition of human SW620 cells incubated for 48 hrs by sulforhodamine B assay; format: functional; conditions: SW-620, 48 h
[1] = Solubility of the compound in water; format: physicochemical; conditions: buffer
DU-145 = assay: Growth inhibition of human DU145 cells incubated for 48 hrs by sulforhodamine B assay; format: functional; conditions: DU-145, 48 h
HT-29 = assay: Growth inhibition of human HT-29 cells incubated for 48 hrs by sulforhodamine B assay; format: functional; conditions: HT-29, 48 h
4T1 [2] = assay: Antitumor activity against luciferase/GFP-tagged mouse 4T1 cells implanted in Balb/CJ mouse assessed as reduction in primary tumor growth at 50 mg/kg, ip administered three times in a week; format: functional, organism-based
LOX IMVI = assay: Growth inhibition of human LOXIMVI cells incubated for 48 hrs by sulforhodamine B assay; format: functional
UACC-257 = assay: Growth inhibition of human UACC257 cells incubated for 48 hrs by sulforhodamine B assay; format: functional; conditions: UACC-257, 48 h
ACHN = assay: Growth inhibition of human ACHN cells incubated for 48 hrs by sulforhodamine B assay; format: functional
CAKI-1 = assay: Growth inhibition of human Caki1 cells incubated for 48 hrs by sulforhodamine B assay; format: functional; conditions: CAKI-1, 48 h
MDA-MB-435 = assay: Growth inhibition of human MDA-MB-435 cells incubated for 48 hrs by sulforhodamine B assay; format: functional; conditions: MDA-MB-435, 48 h
Bos taurus = species on record: Bos taurus; assay: Displacement of [3H]colchicine from bovine brain tubulin at 1 uM measured after 10 mins by liquid scintillation counting method relative to control
Mus musculus = assay: Toxicity in Balb/cJ mouse assessed as body weight loss administered three times weekly measured every 2 days during compound dosing; conditions: in vivo, 48 h
How it was run: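 Female BALB/cJ mice, 8 weeks old, bearing orthotopic 4T1-Luc2-GFP allografts (7,500 cells implanted in mammary fat pad #4). Dosing began one week after implantation: intraperitoneal, three times weekly, in 5% Pharmasolve plus 5% Solutol HS in normal saline. Body weight reported as percent change at day 40 versus starting weight, with n = 9–10 and one-way ANOVA against untreated controls.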

HCT-15 = assay: Growth inhibition of human HCT15 cells incubated for 48 hrs by sulforhodamine B assay; format: functional; conditions: HCT-15, 48 h
MOLT-4 = assay: Growth inhibition of human MOLT4 cells incubated for 48 hrs by sulforhodamine B assay; format: functional; conditions: MOLT-4, 48 h
KM12 = assay: Growth inhibition of human KM12 cells incubated for 48 hrs by sulforhodamine B assay; format: functional; conditions: KM12, 48 h
HOP-92 = assay: Growth inhibition of human HOP92 cells incubated for 48 hrs by sulforhodamine B assay; format: functional; conditions: HOP-92, 48 h
PC-3 = assay: Growth inhibition of human PC3 cells incubated for 48 hrs by sulforhodamine B assay; format: functional; conditions: PC-3, 48 h
MCF7 = assay: Growth inhibition of human MCF7 cells incubated for 48 hrs by sulforhodamine B assay; format: functional; conditions: MCF7, 48 h
NCI-H23 = assay: Growth inhibition of human NCI-H23 cells incubated for 48 hrs by sulforhodamine B assay; format: functional; conditions: NCI-H23, 48 h
A498 = assay: Growth inhibition of human A498 cells incubated for 48 hrs by sulforhodamine B assay; format: functional; conditions: A498, 48 h
Chorioallantoic membrane = assay: Antiangiogenic activity in Leghorn chicken egg chorioallantoic membrane assessed as inhibition of human VEGF-165/bFGF-induced blood vessels formation measured after 40 hrs by microscopic method; format: functional, tissue-based; conditions: Gallus gallus
MDA-MB-231 = assay: Growth inhibition of human MDA-MB-231 cells incubated for 48 hrs by sulforhodamine B assay; format: functional; conditions: MDA-MB-231, 48 h
A549 = assay: Growth inhibition of human A549/ATCC cells incubated for 48 hrs by sulforhodamine B assay; format: functional; conditions: A549, 48 h
SF-539 = assay: Growth inhibition of human SF539 cells incubated for 48 hrs by sulforhodamine B assay; format: functional; conditions: SF-539, 48 h
HCC 2998 = assay: Growth inhibition of human HCC2998 cells incubated for 48 hrs by sulforhodamine B assay; format: functional; conditions: HCC 2998, 48 h
A-431 = assay: Cytotoxicity against human A431 cells; format: functional, cell-based
4T1 [3] = assay: Antitumor activity against luciferase/GFP-tagged mouse 4T1 cells implanted in Balb/cJ mouse assessed as reduction in lung metastasis at 50 mg/kg, ip administered three times weekly by fluorescence microscopic method; format: functional, organism-based
How it was run: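 Orthotopic 4T1-Luc2-GFP allograft in the mammary fat pad of female BALB/cJ mice; IP treatment in 5% Pharmasolve/5% Solutol HS in saline began one week after implantation. At study end, lungs were excised from mice euthanized under isoflurane and imaged with a GFP-filter fluorescence dissecting microscope; GFP-positive metastases per lung counted. n = 9-10.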

COLO 205 = assay: Growth inhibition of human COLO205 cells incubated for 48 hrs by sulforhodamine B assay; format: functional; conditions: COLO 205, 48 h
[4] = Inhibition of bovine brain tubulin assembly preincubated for 15 mins followed by GTP addition measured for 20 mins by spectrophotometric method; design: species or system Bos taurus
HeLa = assay: Growth inhibition of human HeLa cells measured after 96 hrs by sulforhodamine B assay; format: functional, cell-based
How it was run: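 Exposed 96 h to varying compound concentrations in 0.5% DMSO. Cell protein measured by sulforhodamine B; IC50 = concentration halving the increase in cell protein versus untreated cultures.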

HL-60(TB) = assay: Growth inhibition of human HL-60(TB) cells incubated for 48 hrs by sulforhodamine B assay; format: functional; conditions: HL-60, 48 h
OVCAR-8 = assay: Growth inhibition of human OVCAR8 cells incubated for 48 hrs by sulforhodamine B assay; format: functional; conditions: OVCAR-8, 48 h
CCRF-CEM = assay: Growth inhibition of human CCRF-CEM cells incubated for 48 hrs by sulforhodamine B assay; format: functional
RPMI-8226 = assay: Growth inhibition of human RPMI8226 cells incubated for 48 hrs by sulforhodamine B assay; format: functional; conditions: RPMI-8226, 48 h
BT-549 = assay: Growth inhibition of human BT549 cells incubated for 48 hrs by sulforhodamine B assay; format: functional; conditions: BT-549, 48 h
SK-MEL-5 = assay: Growth inhibition of human SK-MEL-5 cells incubated for 48 hrs by sulforhodamine B assay; format: functional; conditions: SK-MEL-5, 48 h

COc1ccc(N(C)c2nc(C)nc3c(Cc4ccccc4)cn(C)c23)cc1.Cl
GI50 (SK-MEL-28): 48.7 nM | GI50 (SK-MEL-2): 28.6 nM | GI50 (SF-295): 30.4 nM | GI50 (SF-268): 350 nM | GI50 (Malme-3M): 17.7 nM | GI50 (NCI-H460): 38.7 nM | GI50 (SW-620): 38.4 nM | solubility [1]: Soluble | GI50 (DU-145): 44.4 nM | GI50 (HT-29): 35.1 nM | Activity (4T1 [2]): Active | GI50 (LOX IMVI): 58.8 nM | GI50 (UACC-257): 78.2 nM | GI50 (ACHN): 172 nM | GI50 (CAKI-1): 56.6 nM | GI50 (MDA-MB-435): 21.4 nM | inhibition (Bos taurus): 73% | MTD (Mus musculus): 50 mg/kg | GI50 (HCT-15): 38.1 nM | GI50 (MOLT-4): 50.8 nM | GI50 (KM12): 44.5 nM | GI50 (HOP-92): 47.1 nM | GI50 (PC-3): 49.6 nM | GI50 (MCF7): 33.3 nM | GI50 (NCI-H23): 45.8 nM | GI50 (A498): 20.2 nM | IC50 (Chorioallantoic membrane): 2200 nM | GI50 (MDA-MB-231): 63.7 nM | GI50 (A549): 44 nM | GI50 (SF-539): 25.4 nM | GI50 (HCC 2998): 71.1 nM | IC50 (A-431): 1200 nM | Activity (4T1 [3]): Active | GI50 (COLO 205): 26.3 nM | IC50 [4]: 480 nM | IC50 (HeLa): 14 nM | GI50 (HL-60(TB)): 26.8 nM | GI50 (OVCAR-8): 49.1 nM | GI50 (CCRF-CEM): 33.5 nM | GI50 (RPMI-8226): 36.9 nM | GI50 (BT-549): 48.2 nM | GI50 (SK-MEL-5): 54.2 nM
